MrgX1 antag = human MrgX1 receptor antagonism, primary screen. MRGX1-HEK293 calcium flux, Fluo-4, BAM8-22 antagonism; stronger effect = lower value. B-score at 10 µM. 310,000 compounds, 1.3% hits;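 active = calcium-response B-score plate-corrected more than 3 library SD below zero, starting fluorescence within 5 deviations, no agonist response on first addition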;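 also: peak minus trough fluorescence over baseline after final BAM8-22 challenge near maximal dose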
Target sequence (Q96LB2 whole entry, looked up): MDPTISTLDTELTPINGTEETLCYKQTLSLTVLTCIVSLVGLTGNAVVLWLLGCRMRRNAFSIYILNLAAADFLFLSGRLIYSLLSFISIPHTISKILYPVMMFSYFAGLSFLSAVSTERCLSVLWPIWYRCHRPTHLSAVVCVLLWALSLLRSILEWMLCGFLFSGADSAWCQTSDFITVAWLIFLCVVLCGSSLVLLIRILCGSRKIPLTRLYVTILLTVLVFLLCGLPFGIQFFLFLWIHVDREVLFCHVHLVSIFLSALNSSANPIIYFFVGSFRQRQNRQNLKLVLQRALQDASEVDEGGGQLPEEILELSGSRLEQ
RGS4 act = RGS4 potentiation or activation; HEK293 M3R/inducible RGS4, carbachol calcium flux Fluo4; stronger effect = lower value; B-score at 10 µM; 310,000 compounds, 0.92% hits; AID 463111;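 active = B-score of the integrated calcium signal more than 4 SD below the library mean, with starting fluorescence not abnormally high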;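 also: negative B-score means reduced calcium response which marks RGS4 activation or potentiation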
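test system = HEK293 cells with stable M3R and inducible RGS4 | schedule = recording 10 s baseline at 1 Hz, 100 s post-agonist | technique = Fluo4-AM (2 µM) calcium-flux fluorescence, kinetic read | measure = Agonist-evoked peak-minus-minimum fluorescence over baseline, integrated ratio, B score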
MrgX1 allo act = allosterically activates human MrgX1 receptor signaling | Q96LB2 | 310,000 compounds, 0.63% hits | MrgX1-HEK293, Fluo-4 calcium flux, FDSS; stronger effect = higher value | B-score at 10 µM | AID 588675;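 active = plate-corrected calcium response at least 3 library SD above typical, normal starting fluorescence, not activating the receptor alone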;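 also: compound read alongside a low EC10 to EC30 dose of BAM8-22 agonist; peak minus trough fluorescence over baseline measured at the second addition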
RGS4 block = inhibitors of human RGS4. 310,000 compounds, 0.45% hits. HEK293 M3R/RGS4 inducible, Fluo-4 calcium flux; stronger effect = higher value; triggered by carbachol at its EC20. B-score at 10 µM;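 active = B-score, a plate-corrected calcium signal, over three deviations above library mean, with baseline fluorescence within five deviations of library mean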;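 also: RGS4 expression induced by doxycycline in cells with stable M3 receptor; B-score is computed from the integrated fluorescence ratio over baseline after carbachol; higher B-score means a larger calcium signal and so more RGS4 inhibition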
Target sequence (P49798 whole entry, looked up): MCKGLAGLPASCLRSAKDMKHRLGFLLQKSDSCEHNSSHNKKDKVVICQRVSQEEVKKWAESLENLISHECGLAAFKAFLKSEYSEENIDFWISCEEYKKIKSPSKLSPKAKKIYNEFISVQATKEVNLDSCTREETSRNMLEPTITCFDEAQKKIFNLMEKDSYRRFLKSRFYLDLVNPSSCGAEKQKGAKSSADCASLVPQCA
MrgX1 ag = activates human MrgX1 receptor signaling | Q96LB2 | MrgX1-HEK293 cells, Fluo-4 calcium fluorescence, agonist mode; stronger effect = higher value | B-score at 10 µM | 310,000 compounds, 0.44% hits | AID 588627;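 active = calcium response B-score plate-corrected fluorescence ratio at least 3 library SD, with starting fluorescence B-score inside 5 SD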
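Test system: Stable human MrgX1 HEK293 cell line | Schedule: Overnight plating before 1 h dye loading | Read-out basis: Baseline-normalised fluorescence change ratio, B-scored | Detection: Kinetic calcium dye fluorescence, Fluo-4 NW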
MrgX1 ag confirm = human MrgX1 agonism, re-confirmation screen; shares compounds with MrgX1 ag; MrgX1-HEK293, Fluo-4 calcium fluorescence, FDSS; activation, % at 10 µM; 600 compounds, 78% hits;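 active = calcium signal rise, corrected for plate position, at least 3 library SD high, with starting brightness within 5 such deviations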
MrgX1 PAM conf = reconfirmed allosteric activator of human MrgX1 receptor. shares compounds with MrgX1 allo act. AID 602413. 1,200 compounds, 13% hits. activation (ratio percentage), % at 10 µM. MrgX1-HEK293, Fluo-4 calcium fluorescence, FDSS;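 active = ratio at least 3 SD above the weak peptide control, stable starting fluorescence, no direct agonism earlier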;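 also: compound followed by low BAM8-22 agonist challenge near EC20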
HEK293 Ca flux = MrgX1 antagonist counter-screen hit in parental HEK293 cells; fluorescence ratio F(max-min)/F0 at 10 µM; shares compounds with MrgX1 antag; Fluo-4 calcium fluorescence, FDSS; 4,000 compounds, 2% hits;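 active = duplicate-averaged calcium fluorescence ratio at least three times the standard deviation of buffer wells, a nonspecific response in parental cells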
HEK293 Ca counter = activity in parental HEK293 cells without MrgX1; parental HEK293 calcium flux, Fluo-4 fluorescence ratio; stronger effect = higher value; fluorescence ratio F(max-min)/F0 at 10 µM; shares compounds with MrgX1 antag; AID 624114; 4,000 compounds, 0.4% hits;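 active = calcium fluorescence ratio, averaged over duplicates, at least 3 SD of the buffer-well ratio, meaning a nonspecific response in receptor-free cells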;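 also: untransfected parental HEK293 lacking MrgX1 used as counterscreen for MrgX1 allosteric activators; fluorescence change taken during the second addition on a kinetic imager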
HEK293 Ca cntr2 = activity in parental HEK293 cells lacking MrgX1 receptor | Fluo-4 calcium fluorescence (FDSS); stronger effect = higher value | shares compounds with MrgX1 antag | fluorescence ratio F(max-min)/F0 at 10 µM | 4,000 compounds, 8.7% hits;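 active = calcium fluorescence ratio at least three times the spread of buffer wells, meaning a non-specific response in parental cells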
Hits are given with their value; 0 = inactive; - = no result shown. An excerpt weighted towards active compounds, which were near 3.5% of everything screened.

SMILES	MrgX1 antag	RGS4 act	MrgX1 allo act	RGS4 block	MrgX1 ag	MrgX1 PAM conf	HEK293 Ca flux	HEK293 Ca counter	HEK293 Ca cntr2	others
Cc1occc1-c1nnc(SCC(=O)N2CCc3ccccc32)o1	0	0	0	0	37	-	0	0	0	MrgX1 ag confirm=207%
Cc1cc(/C=C2/SC(=S)N(c3cccc(Cl)c3)C2=O)c(C)n1-c1cccnc1	0	0	19.1	0	0	0	0	0	0
CCOC(=O)c1sc(NC(=O)CSc2nc3c(cc2C#N)CCCCCC3)c(C#N)c1C	0	0	0	0	0	-	-	-	-
N#C/C(=C/c1ccc(N2CCCCC2)o1)C(=O)Nc1ccc2ccccc2c1	-	0	-	0	-	-	-	-	-
Cc1cc(F)ccc1S(=O)(=O)NCC(c1cccnc1)N1CCc2ccccc21 (stereo unspecified)	0	0	0	0	0	-	-	-	-
COc1cccc(NC(=S)/C(=C(\[O-])c2cc(C)n(-c3ccccc3F)c2C)[n+]2ccc(N(C)C)cc2)c1	0	0	0	0	0	-	-	-	-
O=C1COc2ccc(S(=O)(=O)NCc3ccc(Cl)cc3)cc2N1	0	0	6.5	0	0	0	0	0	0
Cc1cccc(C(=O)NCC(=O)OCCOc2ccccc2Cl)c1	0	0	0	0	0	-	-	-	-
COc1ccc(C(=O)NCCn2cc(SCC(=O)NCC3CCCO3)c3ccccc32)cc1OC (stereo unspecified)	0	0	0	0	0	-	-	-	-
Cc1ccc(C)c(N(C(=O)c2snc(C(N)=O)c2N)C(C(=O)NCC2CCCO2)c2cccs2)c1 (stereo unspecified)	0	0	0	0	0	-	-	-	-
COc1cc2c(cc1OC)C1(Nc3c-2c(C)nn3-c2ccccc2)C(=O)Nc2ccccc21 (stereo unspecified)	0	-	6.7	-	0	0	0	0	0
O=C(Nc1ccccc1)N(Cc1ccc(Cl)cc1)CC(O)C(F)(F)F (stereo unspecified)	0	0	6.53	0	0	0	0	0	0
COc1ccc(N(C)S(=O)(=O)c2ccc3c(c2)NC(=O)CO3)c(OC)c1	0	0	7	0	0	0	0	0	0
CC(C)COc1ccc(C(=O)CCN2CCCCC2)cc1	0	0	0	0	0	-	-	-	-
Cc1ccc(N=C(NO)c2nonc2N)c(C)c1	0	0	0	0	0	-	-	-	-
O=C(C1CCCCN1S(=O)(=O)c1ccccc1[N+](=O)[O-])N1CCCCC1 (stereo unspecified)	0	0	0	0	0	-	-	-	-
NC(=O)c1ccsc1NC(=O)COC(=O)Cc1c[nH]c2ccccc12	0	0	8.87	0	0	26.8%	0	0	0
CSc1nnc2ccc(-c3cccs3)nn12	0	0	0	0	0	-	-	-	-
O=C(CNC(=O)[C@@H]1Cc2ccccc2CN1)Nc1ccc2c(c1)OCCO2	0	0	0	0	0	-	-	-	-
O=C(/C=C/c1ccccc1[N+](=O)[O-])N1CCc2ccccc2C1	0	0	0	0	0	-	-	-	-
COc1cc(NC(=O)C(Cc2ccccc2)n2cccc2)cc(OC)c1 (stereo unspecified)	0	0	7.07	0	0	0	0	0	0
O=C(N[C@@H](Cc1c[nH]c2ccccc12)C(=O)O)c1ccccc1Cl	0	0	17.4	0	0	0	0	0	0
O=C(CSCC(=O)N1CCCCC1)Nc1nc(-c2cccs2)cs1	0	0	0	0	0	-	-	-	-
O=C1COc2ccc(S(=O)(=O)N3CCCC3)cc2N1	0	0	0	0	0	-	-	-	-
CCOC(=O)c1[nH]c2ccc(F)cc2c1N=C(C)N(CC)CC	0	0	0	0	50	-	0	0	0	MrgX1 ag confirm=116%
Cc1ccc(C(F)(F)F)cc1NC(N)=S	0	0	7.17	0	0	0	0	0	0
Cc1nc2ccccc2cc1OCc1ccccc1	0	0	6.6	0	0	0	0	0	0

Source: PubChem BioAssay (Johns Hopkins Ion Channel Center)
